Test results taken from ChEMBL document CHEMBL1121552, “Glycolipids as potential immunologic adjuvants” (1980).
Activity calls are given as the source filed them. The calls are words filed in the database; no cut-off is given here.

Columns and labels:
Type in all cases: functional
[1] = organism: Mus musculus; experiment: Geometric mean titer of mice receiving 5 ug compound along with vaccine was determined after 21 days
Method in brief: (§1)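 ICR/Ha mice, groups of eight, were injected with an influenza hemagglutinin antigen vaccine plus adjuvant. Hemagglutination-inhibition antibody was assayed in sera taken 21 days post-injection. Titer is the reciprocal of the serum dilution, reported as the group geometric mean.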

[2] = organism: Mus musculus; experiment: Mitogenic activity is evaluated in vitro against splenocyte culture from C58 mice; NA means no activity
Method in brief: (§2)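 Washed splenocytes from C58 mice were plated at 6 x 10^5 viable lymphocytes per well in RPMI 1640 with 10% fetal calf serum. Compound dilutions were added with Con A, E. coli LPS, or medium alone and incubated at 37 °C for 3-4 days. [3H]thymidine was then added, and cells were harvested 4 h later. Counts are geometric means of four replicate wells.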

[3] = organism: Mus musculus; experiment: Geometric mean titer of mice receiving 50 ug compound along with vaccine was determined after 21 days; method in brief: as §1
[4] = organism: Mus musculus; experiment: Mitogenic activity is evaluated in vitro against splenocyte culture from C58 mice; mitogenic; method in brief: as §2

SMILES | Activity [1] | Activity [2] | Activity [3] | Activity [4]
CC1OC(SCCC23C[C@H]4C[C@@H](C2)C[C@@H](C3)C4)C(O)C(O)C1O (stereo partly specified) | 47.57 | – | – | –
CC(C)CCCC(C)C1CCC2C3CC=C4CC(OCCC#CCCSC5OC(C)C(O)C(O)C5O)CCC4(C)C3CCC12C (stereo unspecified) | – | inactive | 33.64 | –
CC(=O)N[C@H]1C(O)O[C@H](CO)[C@@H](O)[C@@H]1O[C@H](C)C(=O)N[C@@H](C)C(=O)N[C@H](CCC(=O)O)C(N)=O (stereo partly specified) [MURAMYL DIPEPTIDE] | – | – | 40 | Mitogenic
CCCCCCCC/C=C\CCCCCCCCSC1OC(C)C(O)C(O)C1O (stereo unspecified) | 61.69 | – | – | –
CC(C)CCC[C@@H](C)[C@H]1CC[C@H]2[C@@H]3CC=C4C[C@@H](OCCCCCCS[C@@H]5O[C@@H](CO)[C@@H](O[C@@H]6O[C@@H](CO)[C@H](O)[C@H](O)[C@@H]6O)[C@H](O)[C@@H]5O)CC[C@]4(C)[C@H]3CC[C@]12C | – | inactive | 40 | –
CC(C)CCCC(C)C1CCC2C3CC=C4CC(OCCCCCCSC5OC(C)C(O)C(O)C5O)CCC4(C)C3CCC12C (stereo unspecified) | 28.28 | inactive | – | –
CC1OC(SCCCc2ccc(C(F)(F)C(F)(F)c3ccccc3)cc2)C(O)C(O)C1O (stereo unspecified) | 33.64 | – | – | –
